HIV Rev-RRE inh = disrupts HIV-1 Rev binding to RRE RNA; inhibition, % at 8 µM; P05866; 97,000 tested, 0.79% active; Rev peptide-RRE RNA binding, FRET; AID 704;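 active means inhibition above the screen-wide mean plus 3 SD, cut at about 35% in these data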;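 further: 0% = median DMSO wells and 100% = median Neomycin B control wells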
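Test system – labelled RRE RNA duplex and labelled Rev peptide · Reagent – labelled Rev peptide · Doses – one concentration, 8 µM nominal · Incubation – 5 + 15 min at 25 °C · Signal – FRET fluorescence readout · Read-out basis – % inhibition of FRET ratio versus controls · Control set – DMSO wells as 0% and neomycin B wells as 100% inhibition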
EphB4 ephrin blk = antagonists of human EphB4-ephrin-B2 interaction. P54760. EphB4 LBD / TNYL-RAW-Alexa532 peptide, fluorescence polarization. inhibition, % at 7 µM. 97,000 tested, 0.15% active;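 active means inhibition above the screen-wide mean inhibition plus 3 SD, cut at about 15% in these data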;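 further: 0% = DMSO wells and 100% = excess unlabeled TNYL-RAW peptide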
hDAT+cocaine = changed human dopamine transporter uptake under cocaine IC80; B-score at 10 µM; 110,000 tested, 1.3% active; LLC-PK1 hDAT cells, [14C]-dopamine uptake with cocaine IC80; actives deviate in either direction; AID 449768;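 active means Z score or B-score, a plate-position-corrected score, falls beyond the plate's 99.7% confidence bounds, in either direction; inactive means both scores lie inside the 99.7% bounds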;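 further: scored against the spread of the other compound wells on the same plate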
Cav3 T inh = blocks human Cav3.2 T-type calcium channel; O95180; Cav3.2-expressing cells, Fluo-4 calcium fluorescence FDSS; stronger effect = lower value; B-score at 10 µM; 100,000 tested, 4% active; AID 449739;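 active means single-dose well whose peak fluorescence ratio is a statistical outlier from its plate by either plate-standardised score or position-corrected B-score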
Starred values were filed as active, the others as inactive; · = no result shown. The list is not random: actives were taken first. Their share in the collection is about 5.4%.

SMILES	HIV Rev-RRE inh	EphB4 ephrin blk	hDAT+cocaine	Cav3 T inh
O=c1c2ccccc2nc(SCc2nc(-c3ccccc3)no2)n1-c1ccc(F)cc1	·	·	-0.093	-4.5*
O=C(c1cccs1)N(CC1CCCO1)c1nc(-c2ccccc2)cs1 (stereo unspecified)	7	-13	0.65	-0.82
COc1ccc(/C=C2\CCc3ccccc3C2=O)cc1Cn1nc(C)c(Br)c1C	5	-10	·	·
CC1CCN(C(=S)c2cn(Cc3ccccc3F)c3ccccc23)CC1	5	3	1.8	-6.5*
Cc1cccc(-n2nnnc2SCc2csc(-c3ccccc3)n2)c1	9	1	-0.41	-3.3*
NC(=O)NOCc1ncc(C(F)(F)F)cc1Cl	6	4	-0.8	0.076
CC(C)(C)c1ccc(NC(=S)NCc2cccs2)cc1	-6	3	-0.38	-1.5
CC(SCc1ccccc1)C(=O)Nc1ccc2c(c1)OCO2 (stereo unspecified)	2	-3	-1.1	-2.5
O=C(CSc1nnc(Cc2ccccc2)o1)N1CCCc2ccccc21	·	·	2.6*	-3.9*
COc1ccccc1NC(=O)NCCCl	3	-1	-2.4*	-0.00083
COc1cnn(-c2ccccc2)c(=O)c1SCc1ccc(Cl)cc1Cl	13	-8	0.58	-4*
Cc1ccc(C(=O)OCc2cn3ccccc3n2)cc1	·	·	0.93	-0.61
CNc1nnc(-c2cc3cc(Cl)ccc3oc2=O)s1	79*	4	0.14	-1.6
Cc1ccc(CNC(=O)C(=O)NCC2CCCO2)cc1 (stereo unspecified)	3	-1	0.084	-0.16
Cc1ccccc1Cn1c(-c2cncs2)nc2ccccc21	17	3	-0.086	-1.5
O=C(Nc1ccccc1N1CCOCC1)c1ccccc1NS(=O)(=O)c1ccc(F)cc1	3	11	·	·
O=C(Cc1ccc(S(=O)(=O)N2CCOCC2)s1)Nc1ccc2c(c1)CCC2	7	-1	1.1	-6.1*
CSc1ccccc1NC(=O)CN(C1CCCCC1)S(C)(=O)=O	1	-5	1.1	0.71
O=C(NCc1nc2ccccc2[nH]1)C1=C[C@H](c2coc3ccccc3c2=O)C[C@H](OCCCCO)O1	·	·	0.41	-0.014
COc1ccc(OC)c(S(=O)(=O)NCc2csc(-c3ccccc3)n2)c1	0	-7	2.4*	1.1
O=C(NCCCc1ccccc1)C1CC(=O)N(c2ccc3c(c2)OCCO3)C1 (stereo unspecified)	3	-10	0.0077	-0.42
COCCN1C(=O)N[C@@H](CCc2ccccc2)[C@H](C(=O)OC)[C@H]1C	·	·	0.13	1.1
O=C(CCS(=O)(=O)c1cccc2nsnc12)NCc1ccccc1Cl	15	0	-0.29	1.6
O=C(C1=C(O)C(=O)N(c2ncccn2)C1c1cccc(Cl)c1)c1ccco1 (stereo unspecified)	36*	6	0.21	-1.3
COc1ccccc1OCc1ccc(C(=O)Nc2ccncc2)o1	1	2	0.017	-0.099
SMILES	HIV Rev-RRE inh	EphB4 ephrin blk	hDAT+cocaine	Cav3 T inh
CCc1ccc(S(=O)(=O)NCCc2csc(-c3cccnc3)n2)s1	8	-1	-0.65	0.097
Brc1ccc([C@H]2CN3CCSC3=N2)cc1	·	·	-0.38	·
Cc1c(NC(=O)/C(=C\c2ccccc2)NC(=O)c2ccccc2)c(=O)n(-c2ccccc2)n1C	6	-1	-8.8*	-0.44
Cc1ccc2nc(N3CCN(C=O)CC3)nc(-c3ccccc3)c2c1	6	-3	2.8*	-1.6
O=C(Nc1nc2ccccc2s1)C1CC(=O)N(c2ccc(F)cc2)C1 (stereo unspecified)	13	3	1.1	-4.6*
COc1ccc(Cl)cc1C(=O)N1CCN(c2ccccn2)CC1	-4	2	-0.51	1.1
Cc1sc2nc(SCc3ccccc3)n(Cc3ccco3)c(=O)c2c1C	12	4	0.11	-1.9

Assay outcomes (PubChem BioAssay)
